Paper PMC3210412 (Biochemical pharmacology, 2011)

Key:
ERβ [1] = biological target: T1, ERβ (Homo sapiens, UniProt Q92731); assay: Luciferase reporter assay in Hs578T-ERβLuc cells; type: cell-based; details: for luciferase induction in Hs578T-ERβLuc (in words): b31: 10 nM DPN or PPT, 24 hr, cosmosiin up to 10 μM
ERα/β and ERβ/β dimers = assay: BRET dimerization assays; type: cell-based; details: unpublished data
ERα [2] = biological target: T2, ERα (Homo sapiens, UniProt P03372); assay: Luciferase reporter assay in Hs578T-ERαLuc cells; type: cell-based; details: for luciferase induction in Hs578T-ERαLuc (in words): b31: 10 nM DPN or PPT, 24 hr
T2 sequence (P03372 1-595): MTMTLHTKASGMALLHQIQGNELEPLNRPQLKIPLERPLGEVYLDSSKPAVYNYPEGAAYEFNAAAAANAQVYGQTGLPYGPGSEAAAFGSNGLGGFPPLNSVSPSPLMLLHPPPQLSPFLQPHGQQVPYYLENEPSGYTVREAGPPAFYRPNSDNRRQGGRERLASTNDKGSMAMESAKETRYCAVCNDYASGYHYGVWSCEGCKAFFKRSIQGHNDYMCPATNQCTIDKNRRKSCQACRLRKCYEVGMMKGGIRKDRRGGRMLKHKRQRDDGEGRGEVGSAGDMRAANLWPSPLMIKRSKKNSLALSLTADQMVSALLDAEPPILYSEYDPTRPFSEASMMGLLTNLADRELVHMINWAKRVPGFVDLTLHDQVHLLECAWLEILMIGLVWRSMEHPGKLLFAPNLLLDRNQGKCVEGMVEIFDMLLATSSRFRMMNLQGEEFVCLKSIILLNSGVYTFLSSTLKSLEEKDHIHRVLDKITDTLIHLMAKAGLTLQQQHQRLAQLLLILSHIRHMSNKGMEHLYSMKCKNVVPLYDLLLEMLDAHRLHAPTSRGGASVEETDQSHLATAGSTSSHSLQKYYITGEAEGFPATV

C3 (ERβ target gene) = assay: qPCR of ERβ target gene C3 in Hs578T-ERβ cells; type: cell-based; details: 50 ng/mL Dox 48 hr, ligand 24 hr; cosmosiin 1 μM
Procedure, shortened: (§1)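 Cells were hormone-depleted for 3 days in phenol red-free DMEM/F12 + 10% charcoal-stripped FBS, split into 5% stripped serum, and induced with 50 ng/mL Dox for 48 hr. They were then treated with Dox plus test compound or 0.1% DMSO vehicle for 24 hr. Total RNA was extracted and assayed by qRT-PCR: ITGA6 in Hs578T-ERα cells, C3 and JAG1 in Hs578T-ERβ cells. There were three biological replicates, with two-tailed t-tests against control.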

ERβ [3] = biological target: T1, ERβ; assay: Competitive ligand binding assay
ERα [4] = biological target: T2, ERα; assay: Competitive ligand binding assay; details: read-out: IC50 ERα, unpublished data
ITGA6 (ERα target gene) = assay: qPCR of ERα target gene ITGA6 in Hs578T-ERα cells; type: cell-based; details: for ITGA6 expression in Hs578T-ERα cells at 1 μM: 1 μM ligand, 24 hr; for ITGA6 expression in Hs578T-ERα cells: ligand 24 hr, DPN 10 nM, liquiritigenin 100 nM
Procedure, shortened: as §1

FLuc reporter transcript = assay: RT-PCR of firefly luciferase; type: cell-based; details: 1 μM cosmosiin vs 1 nM E2, 4 and 24 hr; both cell lines
JAG1 (ERβ target gene) = assay: qPCR of ERβ target gene JAG1 in Hs578T-ERβ cells; type: cell-based; details: for JAG1 repression in Hs578T-ERβ cells: 50 ng/mL Dox 48 hr, ligand 24 hr; for JAG1 repression compared to E2, DPN or 1 μM liquiritigenin: 100 nM liquiritigenin, 1 μM cosmosiin
Procedure, shortened: as §1

ERβ [5] = biological target: T1, ERβ; assay: pGL4.3xERE reporter in HEK293 cells transfected with full length ERβ; type: cell-based; details: 1 nM E2, 24 hr
T47D-KBLuc cells = details: read-out: EC50, T47D-KBLuc cells; approximate; cited from earlier work
[6] = cited from earlier work
ERα [7] = biological target: T2, ERα; details: concentrations up to 2.5 μM; U2OS, HeLa or WAR5 prostate cancer cells transfected with ERα; cited from earlier work
ERα [8] = biological target: T2, ERα; details: cited from earlier work
ERα [9] = biological target: T2, ERα; details: cited from earlier work; remark: listed apart in the source
ERβ [10] = biological target: T1, ERβ; details: cited from earlier work

T1 sequence (Q92731 whole entry): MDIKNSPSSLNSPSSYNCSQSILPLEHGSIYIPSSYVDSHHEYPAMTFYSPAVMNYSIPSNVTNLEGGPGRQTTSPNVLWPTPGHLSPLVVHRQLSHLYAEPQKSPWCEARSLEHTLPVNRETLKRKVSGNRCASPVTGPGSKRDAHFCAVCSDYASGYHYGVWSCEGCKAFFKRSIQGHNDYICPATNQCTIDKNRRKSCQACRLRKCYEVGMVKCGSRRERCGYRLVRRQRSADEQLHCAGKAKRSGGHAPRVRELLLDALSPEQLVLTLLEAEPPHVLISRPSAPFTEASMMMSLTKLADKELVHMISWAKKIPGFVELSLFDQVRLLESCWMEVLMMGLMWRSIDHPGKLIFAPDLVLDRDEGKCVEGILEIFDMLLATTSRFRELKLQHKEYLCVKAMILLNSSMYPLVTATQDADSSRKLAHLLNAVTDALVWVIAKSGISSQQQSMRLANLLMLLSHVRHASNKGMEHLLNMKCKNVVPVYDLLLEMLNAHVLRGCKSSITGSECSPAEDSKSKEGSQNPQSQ

Compound | luciferase induction in Hs578T-ERβLuc (in words) (ERβ [1]) | luciferase induction in Hs578T-ERαLuc (in words) (ERα [2]) | C3 expression in Hs578T-ERβ cells (C3 (ERβ target gene)) | ITGA6 expression in Hs578T-ERα cells at 1 μM (ITGA6 (ERα target gene)) | JAG1 repression in Hs578T-ERβ cells (JAG1 (ERβ target gene)) | JAG1 repression compared to E2, DPN or 1 μM liquiritigenin (JAG1 (ERβ target gene)) | ITGA6 expression in Hs578T-ERα cells (ITGA6 (ERα target gene)) | also measured
O=c1cc(-c2ccc(O)cc2)oc2cc(O[C@@H]3O[C@H](CO)[C@@H](O)[C@H](O)[C@H]3O)cc(O)c12 [Cosmosiin, apigenin 7-glucoside] | induced luciferase expression to a much greater extent than E2 | only slightly activated luciferase reporter expression | induced C3 expression at 1 μM, but not to the same extent as E2 | ITGA6 expression was induced | occurred to a similar degree | do not fully repress JAG1 expression |  | luciferase induction with ICI 182,780 co-treatment or without Dox (ERβ [1]; data not shown): did not induce luciferase expression in Dox-treated cells co-treated with ICI 182,780 or cells not treated with Dox; ER dimer induction (BRET) (ERα/β and ERβ/β dimers): selectively induces ERα/β and ERβ/β dimers; IC50 (ERβ [3]; read-out: IC50 ERβ, unpublished data): 3300 nM; higher binding affinity for ERβ (ERβ [3]; unpublished data): 3 fold; IC50 (ERα [4]): 15900 nM; luciferase transcript level compared to E2 (FLuc reporter transcript): did not induce luciferase expression to a greater extent than E2
N#CC(Cc1ccc(O)cc1)c1ccc(O)cc1 (stereo not shown) [DPN, diarylpropionitrile] |  |  | capable of inducing C3 expression to a comparable level as E2 |  | occurred to a similar degree |  | did not fully activate its expression | 
C[C@]12CC[C@@H]3c4ccc(O)cc4CC[C@H]3[C@@H]1CC[C@@H]2O [E2, 17β-estradiol] |  |  | up-regulated in Hs578T-ERβ cells |  | occurred to a similar degree |  | up-regulated | induction of luciferase, HEK293 + ERβ (ERβ [5]): 15 fold; EC50 (T47D-KBLuc cells): ~0.003 nM
C=Cc1cc(O)cc2nc(-c3ccc(O)c(F)c3)oc12 [ERB-041] |  |  |  |  |  |  |  | efficacy in rheumatoid arthritis trial [6]: did not improve arthritis symptoms; tolerability in rheumatoid arthritis trial [6]: well tolerated
O=C1C[C@@H](c2ccc(O)cc2)Oc2cc(O)ccc21 [Liquiritigenin, liquiritigenin] |  |  | capable of inducing C3 expression to a comparable level as E2 | ITGA6 expression was induced | occurred to a similar degree | do not fully repress JAG1 expression | did not fully activate its expression | activation of ERα in transcriptional assays (ERα [7]): minimal activation of ERα
CCCc1c(-c2ccc(O)cc2)nn(-c2ccc(O)cc2)c1-c1ccc(O)cc1 [PPT, propyl pyrazole triol] | could not induce luciferase expression to the same extent as E2 | selectively activated luciferase expression in Hs578T-ERαLuc | slightly induced C3 expression compared to DMSO |  | had no effect on JAG1 repression |  | up-regulated | EC50 (ERβ [1]): 26 nM; concentrations at which reporter is activated in Hs578T-ERβLuc (ERβ [1]): greater than 100 nM; higher binding affinity for ERα compared to ERβ (ERα [8]): 400 fold; induction of estrogen responsive reporter, HELN-ERα cells (ERα [9]): unable to induce an estrogen responsive reporter; EC50 (ERα [2]): 0.016 nM; selectivity for ERα (EC50 comparison) (ERα [2]; Hs578T-ERαLuc vs Hs578T-ERβLuc): ~1000 fold; induction of estrogen responsive reporter, HEC-1 cells + ERβ (ERβ [10]): unable to induce an estrogen responsive reporter
